# Hits are enriched below; roughly 2.4% of the tested compounds scored in any of these assays.
# NPY-Y2 PAM-ag = NPY-Y2 potentiators or agonists, primary screen, cell-based. Neuropeptide Y receptor type 2 (Homo sapiens), P49146. cells expressing NPY-Y2, potentiator/agonist read-out. activation, % at 3.6 µM. 220,000 compounds, 0.45% hits. AID 1359, 2008; in the data active means activation above about 27%;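 further: cells stimulated with NPY near EC25 plus isoproterenol at EC100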
# NPY1 pot ag = NPY-Y1 receptor potentiators or agonists, primary screen, cell-based | Neuropeptide Y receptor type 1 (Homo sapiens), P25929 | NPY-Y1 expressing cells, potentiator/agonist activation | activation, % at 3.6 µM | 220,000 compounds, 0.37% hits; in the data active means activation above about 33%, passing the limit was not always enough;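 further: cells stimulated with NPY at EC10 then isoproterenol at EC100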
# Target sequence (P25929 whole entry, looked up): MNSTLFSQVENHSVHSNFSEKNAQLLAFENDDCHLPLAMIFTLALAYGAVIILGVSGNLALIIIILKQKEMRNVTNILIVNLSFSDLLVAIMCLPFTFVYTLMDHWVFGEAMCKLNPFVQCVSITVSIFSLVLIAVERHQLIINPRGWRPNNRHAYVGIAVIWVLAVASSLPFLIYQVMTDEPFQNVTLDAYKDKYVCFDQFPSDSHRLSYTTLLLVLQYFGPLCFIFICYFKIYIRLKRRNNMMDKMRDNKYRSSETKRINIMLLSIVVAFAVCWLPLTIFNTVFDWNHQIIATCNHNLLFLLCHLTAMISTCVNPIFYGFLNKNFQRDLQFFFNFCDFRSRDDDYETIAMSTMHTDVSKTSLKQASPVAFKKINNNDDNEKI
# S1P4 antagonist = S1P4 receptor antagonists, primary screen, cell-based; Sphingosine 1-phosphate receptor 4 (Homo sapiens), O95977; S1P4-expressing cells, antagonist mode, reporter read-out; inhibition, % at 4.98 µM; 220,000 compounds, 0.26% hits; AID 1510, 2009; in the data active means inhibition above about 29%
# NPY Y1 blocker = NPY-Y1 receptor antagonists, primary screen, cell-based | Neuropeptide Y receptor type 1 (Homo sapiens), P25929 | HEK293-CNG Y1 cells, membrane potential fluorescence; NPY at EC95, then isoproterenol | inhibition, % at 3.6 µM | 200,000 compounds, 1% hits;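 active means inhibition above the campaign mean inhibition of all tested compounds plus 3 SD, cut at about 20% in these data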
#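 Material: HEK293 cells with Y1 receptor plus CNG channel; times: compound incubation 1 h at room temperature, readout 45 min post-stimulation; signal: fluorescence, membrane potential probe; read-out basis: fluorescence ratio normalized to % inhibition between controls; benchmarks: full-block control isoproterenol-only wells, zero-block control NPY plus isoproterenol wells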
# S1P4 ag = S1P4 receptor agonists, primary screen, cell-based | S1P4-expressing cell line, agonist reporter assay | activation, % at 4.98 µM | 220,000 compounds, 0.35% hits; in the data active means activation above about 11%
# NPY Y2 blocker = NPY-Y2 receptor antagonists, primary screen, cell-based; inhibition, % at 2.7 µM; AID 793, 2007; NPY-Y2 expressing cells, antagonist mode; 140,000 compounds, 0.99% hits; in the data active means inhibition above about 17%
# Hits are given with their value; i = inactive; nt = no result shown; ! = not active in a repeat.
SMILES,NPY-Y2 PAM-ag,NPY1 pot ag,S1P4 antagonist,NPY Y1 blocker,S1P4 ag,NPY Y2 blocker
O=C(C1CCN(CCCc2ccccc2)CC1)N(CCc1ccccc1)Cc1ccccc1,i,i,i,26.8,i,35.8
O=C1NC(=O)C2(CCC(C(=O)O)C2)N1 (configuration not stated),i,i,i,i,i,i
COc1ccc(CN(CCC(c2ccc(F)cc2)C2CCOC(C)(C)C2)C(=O)c2ccco2)cc1 (configuration not stated),i,i,i,21.8,i,19.8
COc1ccc(Nc2ncnc3scc(-c4ccc(OC)cc4)c23)cc1,i,i,i,21,i,32
Nc1ccc(O)c2c1C(=O)c1ccccc1C2=O,56.6,54.4,i,i,i,i
COc1ccccc1CNCC(O)(c1ccc(Cl)cc1)c1ccc(Cl)cc1,i,i,i,20.9,i,21.2
CC(=O)Nc1cc(OC(C)=O)c2nonc2c1OC(C)=O,i,i,109,i,i,i
O=C(CN1C(=O)CSc2ccc(S(=O)(=O)N3CCOCC3)cc21)NCCCN1CCc2ccccc2C1,i,i,i,i,i,nt
Cc1cc(C)c(C#N)c(N2CCN(Cc3ccc4c(c3)OCO4)CC2)n1,i,i,i,i,i,i
COc1ccccc1CNc1nc2ccccc2n1CCN1CCCCC1,i,i,i,23,i,21
CC1CCN(c2nc(N3CCCCC3)nc(N3CCCCC3)n2)CC1,i,i,i,i,i,nt
Clc1ccccc1-c1nnc2sc(C3COc4ccccc4O3)nn12 (configuration not stated),i,i,i,i,i,i
CCC(=O)N(CCC(c1ccccc1)c1ccco1)Cc1cccs1 (configuration not stated),i,i,i,27.4,i,22.4
COc1ccc(OC)c(-c2[nH]nc3c2C(c2ccco2)C(C#N)=C(N)O3)c1 (configuration not stated),i,i,i,48,i,28
Brc1ccc2c(c1)C(c1cccnc1)=NNC(c1cccs1)=N2,i,i,i,i,i,i
O=[N+]([O-])c1cc(/C=N/NC(=S)Nc2ccccc2Cl)ccc1Cl,36.4,40.7,i,i,i,nt
Cc1ccc(-c2cnc(NCc3cc4c(cc3[N+](=O)[O-])OCO4)n2C)cc1C,88.5,102.0,i,i,i,nt
COc1cc(Cc2cnc(N)nc2N)cc(OC)c1OC,i,i,i,i,18!,i
CC(=O)n1cc(N(C(=O)CCl)c2ccc([N+](=O)[O-])cc2)c2ccccc21,54.1,69.4,i,nt,i,nt
O=C(CC1C(=O)N(c2ccc(Cl)cc2)C(=S)N1CCc1ccncc1)Nc1ccc(F)cc1 (configuration not stated),52.2,60.9,i,i,i,i
Cc1cc(C)n(-c2nc(SCCN(C)C)c3c4c(sc3n2)CCCC4)n1,i,i,i,92.2,i,101.0
C1CCN(c2nc(N3CCCCC3)nc(N3CCNCC3)n2)CC1,95.5,102.9,i,i,i,i
CCc1ccc2nc3sc(C(=O)N4CCc5ccccc54)c(N)c3cc2c1,i,i,i,i,i,i
CCN(CC)CCCC(C)Nc1c2ccc(Cl)cc2nc2ccc(OC)cc12 (configuration not stated),i,i,i,i,i,nt
CC1(C)CC(=O)c2cc(C(=O)NC3CCSC3=O)c(=O)n(-c3ccc(Cl)cc3)c2C1 (configuration not stated),i,i,i,i,i,i
SMILES,NPY-Y2 PAM-ag,NPY1 pot ag,S1P4 antagonist,NPY Y1 blocker,S1P4 ag,NPY Y2 blocker
COc1ccccc1C(CCN(Cc1cccs1)C(C)=O)c1ccco1 (configuration not stated),i,i,i,i,i,i
c1ccc(N2CCN(c3ncnc4c3oc3ccccc34)CC2)cc1,i,i,i,23.0,i,21.7
O=C(c1ccccc1)c1ccc(OCC(O)CN2CCCCC2)cc1 (configuration not stated),i,i,i,i,i,i
CC(C)CC(C(=O)NC1CCCC1)N(Cc1ccc2c(c1)OCO2)C(=O)c1snc(C(N)=O)c1N (configuration not stated),i,i,i,i,i,nt
CCCOC(=O)/C(=C\C=C\c1ccccc1)NC(=O)c1ccccc1,i,i,i,i,i,nt
CC(c1ccccc1)N(CCC(c1ccccc1)C1CCOC(C)(C)C1)C(=O)c1ccco1 (configuration not stated),i,i,i,i,i,i
COc1ccc2nc(Nc3nc(C)c(C(C)=O)s3)sc2c1,34.2,40.7,i,i,i,i
CCN(Cc1ccccc1)c1ccc(N=Nc2nn(C)c(C)c2[N+](=O)[O-])cc1,40.7,58.0,i,i,i,i
CC(C)NCC(O)COc1ccc(CCOCC2CC2)cc1 (configuration not stated),91.6,96.3,i,i,i,i
CCC(CC)NCC(O)COc1ccc(Br)cc1 (configuration not stated),i,i,i,i,i,nt
COc1cccc(CNC(=O)c2ccc(CS(=O)(=O)Cc3ccc(C)cc3)o2)c1,i,i,i,i,i,nt
CC(C)NCC(O)COc1ccc(Br)cc1 (configuration not stated),53.7,74.7,i,i,i,nt
CN(C)CCOCCP(=O)(c1ccccc1)c1ccccc1,i,i,i,i,i,i
COC(=O)[C@@]1(Cc2ccccc2)[C@H]2c3cc(C(=O)N4CCCC4)n(Cc4ccsc4Br)c3C[C@H]2CN1C(=O)c1ccccc1,i,i,i,48.6,i,22.7
COc1ccc(NC(=O)COC(=O)c2ccco2)c([N+](=O)[O-])c1,i,i,i,i,i,nt
CCCOc1ccc(N2CC(C(=O)Nc3ccc4c(c3)OCO4)CC2=O)cc1 (configuration not stated),i,i,i,i,i,i
COc1ccccc1NC(=O)c1cc2cc(Br)ccc2cc1O,85.6,95.9,i,nt,i,nt
CC1(C)C(N(O)C(=O)Nc2ccc(Cl)cc2)N(c2ccc(Cl)cc2)C(=O)N1CC(=O)NN (configuration not stated),43,41,i,i,i,i
COCCCn1c(=N)c(C(=O)NCC2CCCO2)cc2c(=O)n3cccc(C)c3nc21 (configuration not stated),i,i,i,i,i,i
C=CCc1ccccc1OCC(O)CNC(C)C (configuration not stated),103,116,i,i,i,i
CCOCCOC(=O)c1ccc(NC(=O)c2cc(OC)c(OC)c(OC)c2Br)cc1,i,i,i,i,i,i
O=C(CN1CCN(S(=O)(=O)c2ccc(Cl)cc2)CC1)Nc1ccc(N2CCOCC2)cc1,i,i,i,i,i,i
COc1ccc2nc3cc(Cl)ccc3c(Nc3cc(C(C)C)c(O)cc3C)c2c1,59.2,61.9,i,nt,i,nt
CCc1[nH]nc2c1C(c1ccc(C)o1)C(C#N)=C(N)O2 (configuration not stated),i,i,i,i,i,nt
C=CCn1cc(/C=N/Nc2nc3ccccc3[nH]2)c2ccccc21,47.2,47.9,i,i,i,i
COc1cccc(-c2[nH]nc3c2C(c2ccc(C)o2)C(C#N)=C(N)O3)c1 (configuration not stated),i,i,i,29,i,21
COC(=O)c1cc2c(ccn2-c2ccc(F)cc2)n1CC(=O)N1CCN(C(=O)c2ccco2)CC1,i,i,i,i,i,i

# Screens deposited in PubChem by The Scripps Research Institute Molecular Screening Center.
